Experimental data published in ChEMBL document CHEMBL1125276 (J Med Chem, 1991).

Tests used:
[1] = test system: L1210; assay: Tested for the inhibition of L1210 cell proliferation.; assay type: functional, cell-based; conditions: Mus musculus
Method in brief: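 L1210 cells were grown in RPMI 1640 with 10% FCS, 2 mM L-glutamine and 10 mM HEPES (pH 7.4). Exponential-phase cells (10^5 cells/mL) were exposed for 24 h to 5 drug concentrations in triplicate, then pulsed 3 h with 0.5 µCi/mL [3H]thymidine. Cells were harvested onto filters and counted. IC50 is 50% inhibition of incorporation versus untreated cells, given as the mean of 2–5 independent experiments.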

[2] = test system: P388; assay: Compound was tested for T/C range at optimal dose of 0.25 mg/kg for antitumor activity against P388 leukemia cells in mice.; assay type: functional, Mus musculus
[3] = test system: P388; assay: Long-term survivors (LTS) for 60 days at optimal dose of 0.25 mg/kg for antitumor activity against P388 leukemia cells in 6 mice.; assay type: functional, Mus musculus
[4] = target: Tubulin; assay: The compound tested for the inhibition of tubulin polymerization.; assay type: functional
Method in brief: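 Tubulin was partially purified from dog brain by polymerization/depolymerization cycles and used at 0.5 mg/mL. Compounds were added in DMSO (10 µL per 500 µL reaction) at 10^-6 to 10^-9 M, with DMSO-only controls. Polymerization was followed by turbidity at 350 nm. Rates from two separate experiments were plotted against concentration, and IC50 was read graphically.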

[5] = test system: P388; assay: Compound was tested for T/C range at optimal dose of 12.00 mg/kg for antitumor activity against P388 leukemia cells in mice.; assay type: functional, Mus musculus
[6] = test system: P388; assay: Long-term survivors (LTS) for 60 days at optimal dose of 12.00 mg/kg for antitumor activity against P388 leukemia cells in 5 mice.; assay type: functional, Mus musculus
[7] = test system: P388; assay: Compound was tested for T/C range at optimal dose of 0.5 mg/kg for antitumor activity against P388 leukemia cells in mice; value ranges from 160-447; assay type: functional, Mus musculus
[8] = test system: P388; assay: Long-term survivors (LTS) for 60 days at optimal dose of 0.5 mg/kg for antitumor activity against P388 leukemia cells in 54 mice.; assay type: functional, Mus musculus
[9] = test system: P388; assay: Compound was tested for T/C range at optimal dose of 5.00 mg/kg for antitumor activity against P388 leukemia cells in mice; value ranges from 149-224; assay type: functional, Mus musculus
[10] = test system: P388; assay: Long-term survivors (LTS) for 60 days at optimal dose of 5.00 mg/kg for antitumor activity against P388 leukemia cells in 12 mice.; assay type: functional, Mus musculus
[11] = test system: P388; assay: Compound was tested for T/C range at optimal dose of 0.5 mg/kg for antitumor activity against P388 leukemia cells in mice; value ranges from 151-480; assay type: functional, Mus musculus
[12] = test system: P388; assay: Long-term survivors (LTS) for 60 days at optimal dose of 0.5 mg/kg for antitumor activity against P388 leukemia cells in 96 mice.; assay type: functional, Mus musculus
[13] = test system: P388; assay: Compound was tested for T/C range at optimal dose of 3.0 mg/kg for antitumor activity against P388 leukemia cells in mice.; assay type: functional, Mus musculus
[14] = test system: P388; assay: Long-term survivors (LTS) for 60 days at optimal dose of 3.0 mg/kg for antitumor activity against P388 leukemia cells in 6 mice.; assay type: functional, Mus musculus
[15] = test system: P388; assay: Compound was tested for T/C range at optimal dose of 3.0 mg/kg for antitumor activity against P388 leukemia cells in mice; value ranges from 157-203; assay type: functional, Mus musculus
[16] = test system: P388; assay: Long-term survivors (LTS) for 60 days at optimal dose of 3.0 mg/kg for antitumor activity against P388 leukemia cells in 45 mice.; assay type: functional, Mus musculus
[17] = test system: P388; assay: Compound was tested for T/C range at optimal dose of 3.0 mg/kg for antitumor activity against P388 leukemia cells in mice; value ranges from 165-181; assay type: functional, Mus musculus
[18] = test system: P388; assay: Long-term survivors (LTS) for 60 days at optimal dose of 3.0 mg/kg for antitumor activity against P388 leukemia cells in 15 mice.; assay type: functional, Mus musculus
[19] = test system: P388; assay: Compound was tested for T/C range at optimal dose of 100 mg/kg for antitumor activity against P388 leukemia cells in mice; value ranges from 150-285; assay type: functional, Mus musculus
[20] = test system: P388; assay: Long-term survivors (LTS) for 60 days at optimal dose of 100 mg/kg for antitumor activity against P388 leukemia cells in 54 mice.; assay type: functional, Mus musculus

`CCOP(=O)(OCC)[C@H](C)NC(=O)[C@@]1(O)[C@H](O)[C@]2(CC)C=CCN3CC[C@@]4(c5cc([C@@]6(C(=O)OC)C[C@@H]7CN(CCc8c6[nH]c6ccccc86)C[C@](O)(CC)C7)c(OC)cc5N(C)[C@@H]14)[C@@H]32` showed an IC50 [1] of 0.4 nM, a T/C [2] of 342% and an LTS [3] of 2. It also gave an IC50 [4] of 200 nM.

`C=CC[C@@H](NC(=O)[C@@]1(O)[C@H](O)[C@]2(CC)C=CCN3CC[C@@]4(c5cc([C@@]6(C(=O)OC)C[C@@H]7CN(CCc8c6[nH]c6ccccc86)C[C@](O)(CC)C7)c(OC)cc5N(C)[C@@H]14)[C@@H]32)P(=O)(OCC)OCC` gave an IC50 [1] of 26.4 nM, a T/C [5] of 195% and an LTS [6] of 0.

`CCOP(=O)(OCC)C(NC(=O)[C@@]1(O)[C@H](O)[C@]2(CC)C=CCN3CC[C@@]4(c5cc([C@@]6(C(=O)OC)C[C@@H]7CN(CCc8c6[nH]c6ccccc86)C[C@](O)(CC)C7)c(OC)cc5N(C)[C@@H]14)[C@@H]32)C(C)C` (mixture of isomers) was tested, and the IC50 [1] was 0.64 nM, the T/C [7] was 160% and the LTS [8] was 11. For the same compound, the IC50 [4] was 300 nM.

With `CCOP(=O)(OCC)C(Cc1ccccc1)NC(=O)[C@@]1(O)[C@H](O)[C@]2(CC)C=CCN3CC[C@@]4(c5cc([C@@]6(C(=O)OC)C[C@@H]7CN(CCc8c6[nH]c6ccccc86)C[C@](O)(CC)C7)c(OC)cc5N(C)[C@@H]14)[C@@H]32` (mixture of isomers) the IC50 [1] was 46 nM, the T/C [9] was 149% and the LTS [10] was 0. The IC50 [4] was 70 nM.

`CCOP(=O)(OCC)C(C)NC(=O)[C@@]1(O)[C@H](O)[C@]2(CC)C=CCN3CC[C@@]4(c5cc([C@@]6(C(=O)OC)C[C@@H]7CN(CCc8c6[nH]c6ccccc86)C[C@](O)(CC)C7)c(OC)cc5N(C)[C@@H]14)[C@@H]32` (mixture of isomers) was tested, and the IC50 [1] was 2.5 nM, the T/C [11] was 151% and the LTS [12] was 7. It also gave an IC50 [4] of 100 nM.

In the case of `CCCCCC(NC(=O)[C@@]1(O)[C@H](O)[C@]2(CC)C=CCN3CC[C@@]4(c5cc([C@@]6(C(=O)OC)C[C@@H]7CN(CCc8c6[nH]c6ccccc86)C[C@](O)(CC)C7)c(OC)cc5N(C)[C@@H]14)[C@@H]32)P(=O)(OCC)OCC` (mixture of isomers), the IC50 [1] is reported as 3.97 nM, the T/C [13] is reported as 203% and the LTS [14] is reported as 0. For the same compound, the IC50 [4] was 20 nM.

In the case of `CCOC(=O)CC(NC(=O)[C@@]1(O)[C@H](O)[C@]2(CC)C=CCN3CC[C@@]4(c5cc([C@@]6(C(=O)OC)C[C@@H]7CN(CCc8c6[nH]c6ccccc86)C[C@](O)(CC)C7)c(OC)cc5N(C)[C@@H]14)[C@@H]32)P(=O)(OCC)OCC` (mixture of isomers), the IC50 [1] is reported as 2.77 nM, the T/C [13] is reported as 122% and the LTS [14] is reported as 0. It also gave an IC50 [4] of 300 nM.

With `CC[C@]1(O)C[C@@H]2CN(CCc3c([nH]c4ccccc34)[C@@](C(=O)OC)(c3cc4c(cc3OC)N(C)[C@H]3[C@@](O)(C(=O)OC)[C@H](OC(C)=O)[C@]5(CC)C=CCN6CC[C@]43[C@@H]65)C2)C1` [VINBLASTINE] the IC50 [1] was 3.15 nM, the T/C [15] was 157% and the LTS [16] was 2.

`CC[C@]1(O)C[C@H]2CN(CCc3c([nH]c4ccccc34)[C@@](C(=O)OC)(c3cc4c(cc3OC)N(C=O)[C@H]3[C@@](O)(C(=O)OC)[C@H](OC(C)=O)[C@]5(CC)C=CCN6CC[C@]43[C@@H]65)C2)C1` [VINCRISTINE] gave an IC50 [1] of 4.85 nM, a T/C [17] of 165% and an LTS [18] of 0. It also gave an IC50 [4] of 500 nM.

`CCOC(=O)C(Cc1c[nH]c2ccccc12)NC(=O)[C@@]1(O)[C@H](O)[C@]2(CC)C=CCN3CC[C@@]4(c5cc([C@@]6(C(=O)OC)C[C@@H]7CN(CCc8c6[nH]c6ccccc86)C[C@](O)(CC)C7)c(OC)cc5N(C)[C@@H]14)[C@@H]32` (some centres not stated) [VINTRYPOL] gave a T/C [19] of 150%, an LTS [20] of 2 and an IC50 [4] of 200 nM.
